The source made the active and inactive calls. The rule behind the calls is not given here.
Columns and labels:
[1] = biological target: Amyloid-beta precursor protein (Homo sapiens) (UniProt P05067); assay: Induction of HFIP-pretreated amyloid beta (1 to 42) (unknown origin) disaggregation after 48 hrs by silver staining-based SDS-PAGE analysis
Method in brief: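 Aβ aggregates were incubated with compound for 48 h, with congo red as positive control. Size distribution (monomer, dimer, trimer, high-molecular-weight species) was analysed by SDS-PAGE with silver staining at the start and at the end of incubation.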

Mus musculus [2] = assay: Reversal of cognitive deficit in amyloid beta (1 to 42)-treated Alzheimer's disease ICR mouse model assessed as increase in step-through latency time administered orally for 3 consecutive days by passive avoidance test; format: functional
Method in brief: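 Acute AD model: preformed Aβ aggregates injected into the brains of normal mice. Compound given orally for three consecutive days, then step-through passive avoidance was tested by a standard protocol. Read-out is step-through latency (sec), compared against control and vehicle groups.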

Mus musculus [3] = assay: Reversal of cognitive deficit in amyloid beta (1 to 42)-treated Alzheimer's disease ICR mouse model assessed as increase in spatial memory function administered orally for 3 consecutive days by Y maze test; format: functional
Method in brief: (§1)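 Acute AD model: preformed Aβ aggregates injected directly into the brains of normal mice to induce acute neurotoxicity. Compound given orally for three consecutive days, then the Y-maze was run. Read-out is percentage of spontaneous alternation, compared against normal and vehicle-treated mice.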

Mus musculus [4] = assay: Reversal of cognitive deficit in amyloid beta (1 to 42)-treated Alzheimer's disease ICR mouse model assessed as increase in spatial memory function by measuring spontaneous alternation at 10 mg/kg, po administered for 3 consecutive days by Y maze test relative to control; format: functional; method in brief: as §1
Mus musculus [5] = assay: AUC (infinity) in mouse at 3 mg/kg, iv; format: ADME, organism-based; set-up: dose 3 mg/kg, route intravenous, time infinity; conditions: in vivo
Method in brief: (§2)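 Mice received a single dose of 3 mg/kg i.v. or 3, 10 or 30 mg/kg orally. Plasma concentration-time profiles were analysed for AUC from zero to infinity and to the last measured time (hr*ng/mL), Cmax (ng/mL, C0 after i.v.), Tmax and terminal half-life (hr), and oral bioavailability (%).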

[6] = Terminal half life in mouse at 3 mg/kg, po; format: ADME, organism-based; conditions: in vivo, read-out: beta t1/2 (converted)
Method in brief: (§3)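 Mouse pharmacokinetics: single i.v. dose of 3 mg/kg, or oral doses of 3, 10 and 30 mg/kg. Plasma concentration–time curves gave T1/2 (terminal, hr), Tmax (hr), Cmax, AUC and bioavailability (%).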

[7] = Cmax in mouse at 3 mg/kg, po; format: ADME, organism-based; set-up: dose 3 mg/kg, route oral; conditions: in vivo; method in brief: as §2
[8] = AUClast in mouse at 3 mg/kg, po; format: ADME, organism-based; set-up: dose 3 mg/kg, time 0 - last, route oral; conditions: in vivo; method in brief: as §2
[9] = Terminal half life in mouse at 10 mg/kg, po; format: ADME, organism-based; conditions: in vivo, read-out: beta t1/2 (converted); method in brief: as §3
[10] = AUClast in mouse at 10 mg/kg, po; format: ADME, organism-based; set-up: dose 10 mg/kg, route oral, time 0 - last; conditions: in vivo; method in brief: as §2
[11] = Oral bioavailability in mouse at 10 mg/kg; format: ADME, organism-based; conditions: in vivo; method in brief: as §2
[12] = Terminal half life in mouse at 30 mg/kg, po; format: ADME, organism-based; conditions: in vivo, read-out: beta t1/2 (converted); method in brief: as §3
[13] = AUClast in mouse at 30 mg/kg, po; format: ADME, organism-based; set-up: dose 30 mg/kg, time 0 - last, route oral; conditions: in vivo; method in brief: as §2
[14] = Clearance in iv dosed monkey; format: ADME, organism-based, Macaca mulatta; conditions: rhesus monkey, in vivo
Mus musculus [15] = assay: Volume of distribution at steady state in po ICR mouse; format: ADME, organism-based; conditions: in vivo
[16] = Half life in po dosed rat; format: ADME, organism-based; conditions: in vivo
[17] = Cmax in po dosed dog; format: ADME, organism-based, Canis lupus familiaris; set-up: route oral; conditions: in vivo
[18] = AUC in po dosed dog; format: ADME, organism-based, Canis lupus familiaris; conditions: in vivo
[19] = AUC in po dosed monkey; format: ADME, organism-based, Macaca mulatta; conditions: rhesus monkey, in vivo
[20] = AUC in po dosed ICR mouse; format: ADME, organism-based; conditions: in vivo
[21] = Oral bioavailability in ICR mouse; format: ADME, organism-based; conditions: in vivo
[22] = Ratio of AUC in ICR mouse brain to AUC in ICR mouse plasma at 10 mg/kg, po measured at 1 hr; format: ADME, organism-based; conditions: read-out: Ratio AUC
Method in brief: (§4)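 ICR mice (n=3) given a single oral dose of 10 mg/kg. Brain and plasma were sampled over nine hours, at 0.333, 1, 3, 6 and 9 h. Kp was calculated as AUC_brain/AUC_plasma.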

[23] = Ratio of AUC in ICR mouse brain to AUC in ICR mouse plasma at 10 mg/kg, po measured at 9 hrs; format: ADME, organism-based; conditions: read-out: Ratio AUC; method in brief: as §4
Cytochrome P450 1A2 = biological target: T1, Cytochrome P450 1A2 (Homo sapiens, UniProt P05177); assay: Inhibition of CYP1A2 in human liver microsomes preincubated for 5 mins followed by addition of NADPH generating system measured after 20 mins by LC-MS/MS analysis; format: ADME
T1 sequence (P05177 whole entry): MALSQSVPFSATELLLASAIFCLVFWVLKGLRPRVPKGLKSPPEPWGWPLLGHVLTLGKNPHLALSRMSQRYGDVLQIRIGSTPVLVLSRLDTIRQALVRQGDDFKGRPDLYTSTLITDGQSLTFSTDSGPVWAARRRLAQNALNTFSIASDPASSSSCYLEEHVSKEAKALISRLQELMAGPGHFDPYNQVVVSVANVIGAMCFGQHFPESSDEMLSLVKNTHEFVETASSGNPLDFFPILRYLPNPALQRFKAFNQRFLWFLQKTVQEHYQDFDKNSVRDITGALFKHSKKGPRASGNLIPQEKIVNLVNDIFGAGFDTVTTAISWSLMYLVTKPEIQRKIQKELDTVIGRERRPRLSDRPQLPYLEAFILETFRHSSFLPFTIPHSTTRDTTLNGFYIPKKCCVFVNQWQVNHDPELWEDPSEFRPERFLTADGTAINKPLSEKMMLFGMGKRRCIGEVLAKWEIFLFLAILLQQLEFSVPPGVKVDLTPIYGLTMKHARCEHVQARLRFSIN
Method in brief: (§5)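 Inhibition of each CYP isozyme (1A2, 2A6, 2C8, 2C9, 2C19, 2D6, 3A4) was measured in human liver microsomes. IC50 values were reported in μM.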

Cytochrome P450 2A6 = biological target: T2, Cytochrome P450 2A6 (Homo sapiens, UniProt P11509); assay: Inhibition of CYP2A6 in human liver microsomes preincubated for 5 mins followed by addition of NADPH generating system measured after 20 mins by LC-MS/MS analysis; format: ADME; method in brief: as §5
T2 sequence (P11509 whole entry): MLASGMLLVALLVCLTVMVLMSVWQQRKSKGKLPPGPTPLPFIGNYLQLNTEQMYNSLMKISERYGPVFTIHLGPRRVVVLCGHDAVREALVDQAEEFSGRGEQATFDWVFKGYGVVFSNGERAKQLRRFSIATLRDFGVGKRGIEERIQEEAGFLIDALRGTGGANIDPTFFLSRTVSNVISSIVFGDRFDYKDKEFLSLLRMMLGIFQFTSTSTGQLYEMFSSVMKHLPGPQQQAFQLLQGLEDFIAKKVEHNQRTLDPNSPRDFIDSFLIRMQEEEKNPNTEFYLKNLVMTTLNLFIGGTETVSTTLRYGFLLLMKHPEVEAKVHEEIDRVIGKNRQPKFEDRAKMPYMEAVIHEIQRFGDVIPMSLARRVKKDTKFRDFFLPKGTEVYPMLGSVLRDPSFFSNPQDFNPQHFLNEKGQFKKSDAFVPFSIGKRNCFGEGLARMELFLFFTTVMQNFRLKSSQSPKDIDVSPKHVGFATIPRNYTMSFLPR

[24] = Half-life in po dosed dog; conditions: in vivo
[25] = Half-life in po dosed rat; conditions: in vivo

Sequence of Amyloid-beta precursor protein (Homo sapiens) (P05067 whole entry): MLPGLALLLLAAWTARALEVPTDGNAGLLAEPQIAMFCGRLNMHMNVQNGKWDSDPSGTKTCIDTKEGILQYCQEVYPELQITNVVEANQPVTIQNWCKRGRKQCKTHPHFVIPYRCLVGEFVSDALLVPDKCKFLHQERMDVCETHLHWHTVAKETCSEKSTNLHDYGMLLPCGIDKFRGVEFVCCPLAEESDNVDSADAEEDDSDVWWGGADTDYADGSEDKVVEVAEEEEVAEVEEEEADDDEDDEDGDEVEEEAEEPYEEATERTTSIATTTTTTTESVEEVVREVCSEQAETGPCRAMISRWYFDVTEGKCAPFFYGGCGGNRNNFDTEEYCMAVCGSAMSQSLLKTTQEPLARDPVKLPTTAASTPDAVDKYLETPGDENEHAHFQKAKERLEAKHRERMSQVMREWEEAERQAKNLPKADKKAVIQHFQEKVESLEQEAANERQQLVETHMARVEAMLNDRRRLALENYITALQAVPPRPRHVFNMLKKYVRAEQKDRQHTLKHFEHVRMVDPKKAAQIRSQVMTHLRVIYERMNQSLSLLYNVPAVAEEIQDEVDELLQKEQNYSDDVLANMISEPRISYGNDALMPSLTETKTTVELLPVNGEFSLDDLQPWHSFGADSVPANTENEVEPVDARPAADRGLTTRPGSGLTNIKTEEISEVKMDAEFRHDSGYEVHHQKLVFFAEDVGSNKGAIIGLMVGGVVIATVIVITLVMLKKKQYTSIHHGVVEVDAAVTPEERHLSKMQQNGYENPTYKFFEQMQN

Structure (SMILES): COCCCc1ccc2oc(-c3ccc(OC)c(OC)c3)cc2c1
- Activity [1]: Active
- Activity (Mus musculus [2]): Dose-dependent effect
- ED50 (Mus musculus [2]; po): 0.19 mg/kg
- Activity (Mus musculus [3]): Dose-dependent effect
- ED50 (Mus musculus [3]; po): 0.18 mg/kg
- Activity (Mus musculus [4]): 73.07%
- AUC (Mus musculus [5]): 1325.1 ng·h/mL
- half-life [6]: 2 h
- Cmax [7]: 102 ng/mL
- AUC(0-t) [8]: 246 ng·h/mL
- half-life [9]: 1.6 h
- AUC(0-t) [10]: 2240 ng·h/mL
- bioavailability [11]: 51.9%
- half-life [12]: 3.3 h
- AUC(0-t) [13]: 10400 ng·h/mL
- clearance [14]: 7 mL/min/kg
- Vdss (Mus musculus [15]): 2.5 L/kg
- half-life [16]: 3.8 h
- Cmax [17]: 1610 ng/mL
- AUC [18]: 4190 ng·h/mL
- AUC [19]: 13700 ng·h/mL
- AUC [20]: 13200 ng·h/mL
- bioavailability [21]: 83.3%
- Kp at 1 h [22]: 1.5
- Kp at 9 h [23]: 1.4
- IC50 (Cytochrome P450 1A2): > 50 µM
- IC50 (Cytochrome P450 2A6): > 50 µM
- t1/2 [24]: 1.4 h
- t1/2 [25]: 3.8 h
